Measured values published in ChEMBL document CHEMBL2375235, “Synthesis, radioiodination and in vivo screening of novel potent iodinated and fluorinated radiotracers as melanoma imaging and therapeutic probes” (Eur J Med Chem, 2013).

How the values were obtained:
[1] = Drug uptake in tumor of C57BL/6J mouse xenografted with mouse B16F0 cells at 3.7 MBq, iv after 24 hrs by gamma scintigraphic imaging analysis relative to control; type: ADME, organism-based, Neoplasm; conditions: in vivo
Method in brief: (§1)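 Male C57BL/6J mice (6-8 weeks) bearing subcutaneous B16F0 tumours (3×10^5 cells in PBS, right flank, isoflurane anaesthesia); on day 14 after implant, [125I]-labelled tracer given i.v. via tail vein, 3.7 MBq/mouse, in physiological serum (some tracers in 5% ethanol/physiological serum); 3-8 animals per compound. Under i.p. ketamine (100 mg/kg)–xylazine (10 mg/kg), 10 min planar scintigrams acquired in prone position, 15% window on 35 keV peak.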

[2] = Ratio of drug uptake in tumor to muscle in C57BL/6J mouse xenografted with mouse B16F0 cells at 3.7 MBq, iv after 1 hr; conditions: in vivo
[3] = Drug uptake in tumor of C57BL/6J mouse xenografted with mouse B16F0 cells at 3.7 MBq, iv after 72 hrs by gamma scintigraphic imaging analysis relative to control; type: ADME, organism-based, Neoplasm; conditions: in vivo; method in brief: as §1
[4] = Drug uptake in tumor of C57BL/6J mouse xenografted with mouse B16F0 cells at 3.7 MBq, iv after 3 hrs by gamma scintigraphic imaging analysis relative to control; type: ADME, organism-based, Neoplasm; conditions: in vivo; method in brief: as §1
[5] = Drug uptake in tumor of C57BL/6J mouse xenografted with mouse B16F0 cells at 3.7 MBq, iv after 5 days by gamma scintigraphic imaging analysis relative to control; type: ADME, organism-based, Neoplasm; conditions: in vivo, 120 h; method in brief: as §1
[6] = Drug uptake in tumor of C57BL/6J mouse xenografted with mouse B16F0 cells at 3.7 MBq, iv after 1 hr by gamma scintigraphic imaging analysis relative to control; type: ADME, organism-based, Neoplasm; conditions: in vivo; method in brief: as §1
[7] = Drug uptake in tumor of C57BL/6J mouse xenografted with mouse B16F0 cells at 3.7 MBq, iv after 6 hrs by gamma scintigraphic imaging analysis relative to control; type: ADME, organism-based, Neoplasm; conditions: in vivo; method in brief: as §1
[8] = Drug uptake in tumor of C57BL/6J mouse xenografted with mouse B16F0 cells at 3.7 MBq, iv after 14 days by gamma scintigraphic imaging analysis relative to control; type: ADME, organism-based, Neoplasm; conditions: in vivo, 336 h; method in brief: as §1
[9] = Drug uptake in tumor of C57BL/6J mouse xenografted with mouse B16F0 cells at 3.7 MBq, iv after 10 days by gamma scintigraphic imaging analysis relative to control; type: ADME, organism-based, Neoplasm; conditions: in vivo, 240 h; method in brief: as §1
[10] = Drug uptake in tumor of C57BL/6J mouse xenografted with mouse B16F0 cells at 3.7 MBq, iv after 7 days by gamma scintigraphic imaging analysis relative to control; type: ADME, organism-based, Neoplasm; conditions: in vivo, 168 h; method in brief: as §1
Mus musculus = assay: Toxicity against C57BL/6J mouse xenografted with mouse B16F0 cells assessed as mortality at 3.7 MBq, iv after 2 days; type: organism-based; conditions: in vivo, 48 h
Method in brief: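 Male C57BL/6J mice (6-8 weeks) were inoculated s.c. on the right flank with 3×10^5 B16F0 cells in 0.1 mL PBS under 2% isoflurane. On day 14 after implant they received the [125I]-labelled tracer i.v. via the tail vein at 3.7 MBq/mouse, in physiological serum (5% ethanol in physiological serum for non-salt forms), with 3–8 animals per compound. Survival was recorded 2 days post-injection.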

For `CCN(CC#CCF)CCNC(=O)c1cnc2cc([125I])ccc2n1.Cl`, the Drug uptake [1] was 23.5 % ID/g, the Ratio [2] was 5.76 and the Drug uptake [3] was 14.9 % ID/g. For the same molecule, the Drug uptake [4] was 18.3 % ID/g, the Drug uptake [5] was 11.6 % ID/g and the Drug uptake [6] was 12.3 % ID/g. The Drug uptake [7] was 23.3 % ID/g, the Drug uptake [8] was 2.2 % ID/g and the Drug uptake [9] was 4.2 % ID/g. The Drug uptake [10] was 8 % ID/g.
Work on `CCN(CCCF)CCNC(=O)c1cnc2cc([125I])ccc2n1` yielded a Drug uptake [1] of 11.4 % ID/g, a Drug uptake [3] of 8.5 % ID/g and a Drug uptake [4] of 13.5 % ID/g. It also gave a Drug uptake [5] of 5.4 % ID/g, a Drug uptake [6] of 10 % ID/g and a Drug uptake [7] of 15.3 % ID/g. It also gave a Drug uptake [8] of 0.8 % ID/g, a Drug uptake [9] of 1.4 % ID/g and a Drug uptake [10] of 3 % ID/g.
For `CCN(CCNC(=O)c1cnc2cc([125I])ccc2n1)CCOCCOCCOCCF.Cl`, the Drug uptake [1] was 12.4 % ID/g, the Ratio [2] was 5.76 and the Drug uptake [3] was 8.6 % ID/g. The Drug uptake [4] was 12.1 % ID/g, the Drug uptake [5] was 5.8 % ID/g and the Drug uptake [6] was 11.7 % ID/g. The Drug uptake [7] was 12.1 % ID/g, the Drug uptake [8] was 0.6 % ID/g and the Drug uptake [9] was 1.3 % ID/g. It also gave a Drug uptake [10] of 2.7 % ID/g.
Work on `CCN(CCF)CCNC(=O)c1cnc2cc([125I])ccc2n1.Cl` yielded a Drug uptake [1] of 24.8 % ID/g, a Drug uptake [3] of 20 % ID/g and a Drug uptake [4] of 22.5 % ID/g. For the same molecule, the Drug uptake [5] was 8.4 % ID/g, the Drug uptake [6] was 21.4 % ID/g and the Drug uptake [7] was 25 % ID/g. The Drug uptake [8] was 0.6 % ID/g, the Drug uptake [9] was 1.6 % ID/g and the Activity (Mus musculus) was “Toxic”.
Work on `CCN(C/C=C/CF)CCNC(=O)c1cnc2cc([125I])ccc2n1.Cl` yielded a Drug uptake [1] of 15 % ID/g, a Ratio [2] of 5.76 and a Drug uptake [3] of 10 % ID/g. It also gave a Drug uptake [4] of 12.3 % ID/g, a Drug uptake [5] of 5.6 % ID/g and a Drug uptake [6] of 10.8 % ID/g. The Drug uptake [7] was 13.9 % ID/g, the Drug uptake [8] was 1.3 % ID/g and the Drug uptake [9] was 1.9 % ID/g. It also gave a Drug uptake [10] of 3.3 % ID/g.
With `CCN(CCNC(=O)c1cnc2cc([125I])ccc2n1)CCOCCOCCOCCOCCOCCOCCOCCF` the Drug uptake [1] was 6.8 % ID/g, the Drug uptake [3] was 3.8 % ID/g and the Drug uptake [4] was 7.8 % ID/g. The Drug uptake [5] was 2.7 % ID/g, the Drug uptake [6] was 6.8 % ID/g and the Drug uptake [7] was 7.2 % ID/g. It also gave a Drug uptake [8] of 0.3 % ID/g, a Drug uptake [9] of 0.8 % ID/g and a Drug uptake [10] of 1.5 % ID/g.
`CCN(CCNC(=O)c1cnc2cc([125I])ccc2n1)Cc1cn(CCF)nn1.Cl` gave a Drug uptake [1] of 15.6 % ID/g, a Ratio [2] of 5.76 and a Drug uptake [3] of 11 % ID/g. The Drug uptake [4] was 14.5 % ID/g, the Drug uptake [5] was 8.6 % ID/g and the Drug uptake [6] was 13 % ID/g. The Drug uptake [7] was 15.9 % ID/g, the Drug uptake [8] was 1.8 % ID/g and the Drug uptake [9] was 3.7 % ID/g. The Drug uptake [10] was 5.3 % ID/g.
